Assay results: ChEMBL document CHEMBL1165950, “Design and synthesis of new potent anticancer pyrazoles with high FLT3 kinase inhibitory selectivity” (Bioorg Med Chem, 2010)

Assays:
Type in all cases: functional
Details in all cases: read-out: Activity
[1] = tested on: SF-539; test: Cytotoxicity against human SF539 cells assessed as cell growth at 10 uM
How it was run: (§1)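 NCI-60 screen: cells grown in RPMI 1640 with 5% FBS and 2 mM L-glutamine, plated at 5000–40,000 cells/well according to doubling time, and preincubated 24 h at 37 °C, 5% CO2. The single 10 µM dose (DMSO stock) was added, then incubated 48 h. Cells were TCA-fixed and stained with 0.4% SRB, read at 515 nm, and growth % calculated against time-zero and control plates.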

[2] = tested on: SNB-19; test: Cytotoxicity against human SNB19 cells assessed as cell growth at 10 uM; how it was run: as §1
[3] = tested on: SNB-75; test: Cytotoxicity against human SNB75 cells assessed as cell growth at 10 uM; how it was run: as §1
[4] = tested on: U-251; test: Cytotoxicity against human U251 cells assessed as cell growth at 10 uM; how it was run: as §1
[5] = tested on: LOX IMVI; test: Cytotoxicity against human LOXIMVI cells assessed as cell growth at 10 uM; how it was run: as §1
[6] = tested on: Malme-3M; test: Cytotoxicity against human MALME-3M cells assessed as cell growth at 10 uM; how it was run: as §1
[7] = tested on: M14; test: Cytotoxicity against human M14 cells assessed as cell growth at 10 uM; how it was run: as §1
[8] = tested on: MDA-MB-435; test: Cytotoxicity against human MDA-MB-435 cells assessed as cell growth at 10 uM; how it was run: as §1
[9] = tested on: SK-MEL-2; test: Cytotoxicity against human SK-MEL-2 cells assessed as cell growth at 10 uM; how it was run: as §1
[10] = tested on: SK-MEL-28; test: Cytotoxicity against human SK-MEL-28 cells assessed as cell growth at 10 uM; how it was run: as §1
[11] = tested on: SK-MEL-5; test: Cytotoxicity against human SK-MEL-5 cells assessed as cell growth at 10 uM; how it was run: as §1
[12] = tested on: UACC-257; test: Cytotoxicity against human UACC257 cells assessed as cell growth at 10 uM; how it was run: as §1
[13] = tested on: UACC-62; test: Cytotoxicity against human UACC62 cells assessed as cell growth at 10 uM; how it was run: as §1
[14] = tested on: IGROV-1; test: Cytotoxicity against human IGROV1 cells assessed as cell growth at 10 uM
How it was run: (§2)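 Single-dose NCI-60 screen at 10 µM. Cells were grown in RPMI 1640 with 5% FBS and 2 mM L-glutamine, then treated for 48 h at 37 °C. Protein was measured by SRB staining with absorbance at 515 nm. Percentage growth was recorded, and inhibition percentage was calculated as 100 minus growth percentage.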

[15] = tested on: OVCAR-3; test: Cytotoxicity against human OVCAR-3 cells assessed as cell growth at 10 uM; how it was run: as §1
[16] = tested on: OVCAR-4; test: Cytotoxicity against human OVCAR4 cells assessed as cell growth at 10 uM; how it was run: as §1
[17] = tested on: OVCAR-5; test: Cytotoxicity against human OVCAR5 cells assessed as cell growth at 10 uM; how it was run: as §1
[18] = tested on: OVCAR-8; test: Cytotoxicity against human OVCAR8 cells assessed as cell growth at 10 uM; how it was run: as §1
[19] = tested on: NCI/ADR-RES; test: Cytotoxicity against human NCI/ADR-RES cells assessed as cell growth at 10 uM; how it was run: as §1
[20] = tested on: SK-OV-3; test: Cytotoxicity against human SKOV3 cells assessed as cell growth at 10 uM; how it was run: as §1
[21] = tested on: 786-0; test: Cytotoxicity against human 786-0 cells assessed as cell growth at 10 uM; how it was run: as §2
[22] = tested on: A498; test: Cytotoxicity against human A498 cells assessed as cell growth at 10 uM; how it was run: as §2
[23] = tested on: ACHN; test: Cytotoxicity against human ACHN cells assessed as cell growth at 10 uM; how it was run: as §2
[24] = tested on: CAKI-1; test: Cytotoxicity against human Caki1 cells assessed as cell growth at 10 uM; how it was run: as §2
[25] = tested on: RXF 393; test: Cytotoxicity against human RXF393 cells assessed as cell growth at 10 uM; how it was run: as §1
[26] = tested on: SN12C; test: Cytotoxicity against human SN12C cells assessed as cell growth at 10 uM; how it was run: as §1
[27] = tested on: TK-10; test: Cytotoxicity against human TK10 cells assessed as cell growth at 10 uM; how it was run: as §1
[28] = tested on: UO-31; test: Cytotoxicity against human UO31 cells assessed as cell growth at 10 uM; how it was run: as §1
[29] = tested on: PC-3; test: Cytotoxicity against human PC3 cells assessed as cell growth at 10 uM; how it was run: as §1
[30] = tested on: DU-145; test: Cytotoxicity against human DU145 cells assessed as cell growth at 10 uM; how it was run: as §2

Question: Which results are given for `COc1cc(C)cc(-c2nn(CC#N)cc2-c2ccnc(-c3cccc(NC(C)=O)c3)c2)c1`?
Answer: growth at 10 µM [1]: 84.5%; growth at 10 µM [2]: 89.6%; growth at 10 µM [3]: 72.4%; growth at 10 µM [4]: 94.3%; growth at 10 µM [5]: 97.5%; growth at 10 µM [6]: 108%; growth at 10 µM [7]: 96.3%; growth at 10 µM [8]: 99.6%; growth at 10 µM [9]: 92.1%; growth at 10 µM [10]: 104%; growth at 10 µM [11]: 36.9%; growth at 10 µM [12]: 89.7%; growth at 10 µM [13]: 81.7%; growth at 10 µM [14]: 98.4%; growth at 10 µM [15]: 109%; growth at 10 µM [16]: 99.7%; growth at 10 µM [17]: 91.6%; growth at 10 µM [18]: 88%; growth at 10 µM [19]: 87.3%; growth at 10 µM [20]: 93.3%; growth at 10 µM [21]: 84%; growth at 10 µM [22]: 74.2%; growth at 10 µM [23]: 88%; growth at 10 µM [24]: 77.3%; growth at 10 µM [25]: 81.5%; growth at 10 µM [26]: 83%; growth at 10 µM [27]: 87.1%; growth at 10 µM [28]: 63.6%; growth at 10 µM [29]: 85.8%; growth at 10 µM [30]: 105%
